The text below walks through data of ChEMBL document CHEMBL1123570, “Potent vasopressin antagonists modified at the carboxy-terminal tripeptide tail” (J Med Chem, 1987).

In this test the target is Vasopressin V2 receptor (Sus scrofa) (UniProt P32307). The test is described as follows: Affinity towards vasopressin receptor in porcine renal medullary membrane using [3H]LVP. The format is cell membranes. As to conditions: Renal medulla. The essentials:
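Pig kidney medullary membrane preparation; displacement of [³H]LVP binding. IC50 taken as the ligand concentration giving 50% inhibition of binding; Kbind calculated by the competitive-inhibition equation Kbind = IC50/(1 + L/KD), with KD the dissociation constant of [³H]LVP.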

Bridge positions count the residues as written; N and C are the ends. Square brackets hold non-standard residues; d marks the D form. Peptide text beside a SMILES is read from it. Mpa = O=C(O)CCS Bounds are passed on as bounds.

Sequence of Vasopressin V2 receptor (Sus scrofa) (P32307 whole entry): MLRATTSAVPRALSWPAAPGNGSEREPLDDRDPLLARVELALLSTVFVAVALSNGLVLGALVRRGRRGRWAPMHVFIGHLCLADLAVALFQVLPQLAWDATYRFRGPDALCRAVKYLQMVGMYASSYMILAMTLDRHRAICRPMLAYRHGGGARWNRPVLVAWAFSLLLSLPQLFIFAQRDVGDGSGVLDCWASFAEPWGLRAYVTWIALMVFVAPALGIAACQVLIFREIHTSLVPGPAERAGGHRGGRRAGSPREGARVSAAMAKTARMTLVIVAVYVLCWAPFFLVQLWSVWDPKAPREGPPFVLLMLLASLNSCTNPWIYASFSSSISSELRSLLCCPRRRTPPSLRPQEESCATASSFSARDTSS

Compound `CC(C)[C@@H]1NC(=O)[C@H](Cc2ccccc2)NC(=O)[C@H](Cc2ccc(O)cc2)NC(=O)CCSSC[C@@H](C(=O)N[C@@H](CCCN=C(N)N)C(=O)N[C@@H](CCCN=C(N)N)C(N)=O)NC(=O)[C@H](CC(N)=O)NC1=O` ([Mpa]YFVNCRR-NH2; disulfide 1-6) registered a K bind of more than 1000 nM.
